{"source": "ChEMBL document CHEMBL4052722", "about": "“Virtual screening, synthesis and biological evaluation of DNA intercalating antiviral agents” (Bioorg Med Chem Lett, 2017)", "data": [{"species_on_record": "Bos taurus", "assay": "Displacement of ethidium bromide from calf thymus DNA by fluorescence binding assay", "settings": "not given", "values": [{"smiles": "CN(C)CCCOC(=O)Cn1c2ccccc2c2nc3ccccc3nc21", "log Ka": 5.28}, {"smiles": "CN(C)CCNCCn1c2ccccc2c2nc3ccccc3nc21", "log Ka": 6.83}, {"smiles": "O=C(CCCn1c2ccccc2c2nc3ccccc3nc21)NCCN1CCCCC1", "log Ka": 4.98}, {"smiles": "O=C(Cn1c2ccccc2c2nc3ccccc3nc21)NCCCN1CCOCC1", "log Ka": 5.32}, {"smiles": "O=C(Cn1c2ccccc2c2nc3ccccc3nc21)NCCN1CCOCC1", "log Ka": 5.13}, {"smiles": "CCN(CC)CCNC(=O)CCCn1c2ccccc2c2nc3ccccc3nc21", "log Ka": 5.25}, {"smiles": "CC1CCN(CC(=O)NN2C(=O)c3cccc4cccc(c34)C2=O)CC1", "log Ka": 5.73}, {"smiles": "O=C(CCCn1c2ccccc2c2nc3ccccc3nc21)NCCN1CCOCC1", "log Ka": 4.91}, {"smiles": "c1ccc2nc3c(nc2c1)c1ccccc1n3CCNCCN1CCCCC1", "log Ka": 6.85}, {"smiles": "O=C(CCCn1c2ccccc2c2nc3ccccc3nc21)NCCCN1CCOCC1", "log Ka": 5.11}, {"smiles": "CCCCN(C)CCn1c2ccccc2c2nc3ccccc3nc21", "log Ka": 5.93}, {"smiles": "CN1CCN(CC(=O)NN2C(=O)c3cccc4cccc(c34)C2=O)CC1", "log Ka": 5.43}, {"smiles": "O=C(CCCn1c2ccccc2c2nc3ccccc3nc21)OCCN1CCOCC1", "log Ka": 5.7}, {"smiles": "CN(C)CCCNC(=O)CCCn1c2ccccc2c2nc3ccccc3nc21", "log Ka": 5.09}, {"smiles": "O=C(Cn1c2ccccc2c2nc3ccccc3nc21)NCCCNCCO", "log Ka": 5.06}, {"smiles": "O=C(Cn1c2ccccc2c2nc3ccccc3nc21)OCCN1CCCCC1", "log Ka": 5.39}, {"smiles": "CN(C)CCCn1c2ccccc2c2nc3ccccc3nc21", "log Ka": 6.01}, {"smiles": "CCN(CC)CCCCCn1c2ccccc2c2nc3ccccc3nc21", "log Ka": 5.61}, {"smiles": "O=C(CCCCCN1C(=O)c2cccc3cccc(c23)C1=O)NCCCN1CCOCC1", "log Ka": 6.03}, {"smiles": "CCN(CC)CCCNC(=O)CCCCCN1C(=O)c2cccc3cccc(c23)C1=O", "log Ka": 6.81}, {"smiles": "O=C(CN1CCCCCC1)N/N=C1/C(=O)Nc2ccc3ccccc3c21", "log Ka": 6.52}, {"smiles": "CN(C)CCNC(=O)Cn1c2ccccc2c2nc3ccccc3nc21", "log Ka": 5.38}, {"smiles": "CC1CCN(CCn2c3ccc4ccccc4c3c3nc4ccccc4nc32)CC1", "log Ka": 6.83}, {"smiles": "CCN(CC)CCCNC(=O)Cn1c2ccccc2c2nc3ccccc3nc21", "log Ka": 4.93}, {"smiles": "O=C(CN1CCCC1)N/N=C1/C(=O)Nc2ccc3ccccc3c21", "log Ka": 6.44}, {"smiles": "CC1CCCCN1CCn1c2ccccc2c2nc3ccccc3nc21", "note": "(stereo not given)", "log Ka": 5.19}, {"smiles": "O=C(CCCn1c2ccccc2c2nc3ccccc3nc21)OCCN1CCCCC1", "log Ka": 5.57}, {"smiles": "c1ccc2nc3c(nc2c1)c1ccccc1n3CCCN1CCOCC1", "log Ka": 6.09}, {"smiles": "CN(C)CCCCCn1c2ccccc2c2nc3ccccc3nc21", "log Ka": 5.66}, {"smiles": "CCN(CC)CCn1c2ccc3ccccc3c2c2nc3ccccc3nc21", "log Ka": 6.79}, {"smiles": "O=C(CCCN1C(=O)c2cccc3cccc(c23)C1=O)NCCN1CCOCC1", "log Ka": 5.87}, {"smiles": "CCN(CC)CCOCCn1c2ccccc2c2nc3ccccc3nc21", "log Ka": 5.26}, {"smiles": "CCN(CC)CC(=O)N/N=C1\\C(=O)Nc2ccccc21", "log Ka": 5.96}, {"smiles": "CC1CCN(CC(=O)N/N=C2/C(=O)Nc3ccc4ccccc4c32)CC1", "log Ka": 7.11}, {"smiles": "CCN(CC)CCCC(C)N1C(=O)c2cccc3cccc(c23)C1=O", "note": "(stereo not given)", "log Ka": 5.5}, {"smiles": "CC1CCN(CCn2c3ccccc3c3nc4ccccc4nc32)CC1", "log Ka": 5.98}]}, {"system": "not listed separately", "assay": "Cytotoxicity against African green monkey CV1 cells assessed as cell viability at 0.1 to 100 uM preincubated for 4 hrs measured after 24 hrs by MTT assay relative to control", "format": "cell-based, CV-1", "settings": "chlorocebus aethiops, read-out: Activity", "summary_of_the_method": "(§1)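 CV-1 cells were exposed to test samples at 0.1, 10 and 100 μM. Viability was read by MTT assay.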", "units": {"viability at 24 h, up to 100 µM": "%"}, "values": [{"smiles": "CN(C)CCCOC(=O)Cn1c2ccccc2c2nc3ccccc3nc21", "viability at 24 h, up to 100 µM": 87}, {"smiles": "CN(C)CCNCCn1c2ccccc2c2nc3ccccc3nc21", "viability at 24 h, up to 100 µM": 99}, {"smiles": "O=C(CCCn1c2ccccc2c2nc3ccccc3nc21)NCCN1CCCCC1", "viability at 24 h, up to 100 µM": 93}, {"smiles": "O=C(Cn1c2ccccc2c2nc3ccccc3nc21)NCCCN1CCOCC1", "viability at 24 h, up to 100 µM": 102}, {"smiles": "O=C(Cn1c2ccccc2c2nc3ccccc3nc21)NCCN1CCOCC1", "viability at 24 h, up to 100 µM": 109}, {"smiles": "CCN(CC)CCNC(=O)CCCn1c2ccccc2c2nc3ccccc3nc21", "viability at 24 h, up to 100 µM": 88}, {"smiles": "CC1CCN(CC(=O)NN2C(=O)c3cccc4cccc(c34)C2=O)CC1", "viability at 24 h, up to 100 µM": 104}, {"smiles": "O=C(CCCn1c2ccccc2c2nc3ccccc3nc21)NCCN1CCOCC1", "viability at 24 h, up to 100 µM": 95}, {"smiles": "c1ccc2nc3c(nc2c1)c1ccccc1n3CCNCCN1CCCCC1", "viability at 24 h, up to 100 µM": 113}, {"smiles": "O=C(CCCn1c2ccccc2c2nc3ccccc3nc21)NCCCN1CCOCC1", "viability at 24 h, up to 100 µM": 85}, {"smiles": "CCCCN(C)CCn1c2ccccc2c2nc3ccccc3nc21", "viability at 24 h, up to 100 µM": 92}, {"smiles": "CN1CCN(CC(=O)NN2C(=O)c3cccc4cccc(c34)C2=O)CC1", "viability at 24 h, up to 100 µM": 84}, {"smiles": "O=C(CCCn1c2ccccc2c2nc3ccccc3nc21)OCCN1CCOCC1", "viability at 24 h, up to 100 µM": 102}, {"smiles": "CN(C)CCCNC(=O)CCCn1c2ccccc2c2nc3ccccc3nc21", "viability at 24 h, up to 100 µM": 96}, {"smiles": "O=C(Cn1c2ccccc2c2nc3ccccc3nc21)OCCN1CCCCC1", "viability at 24 h, up to 100 µM": 102}, {"smiles": "CN(C)CCNC(=O)Cn1c2ccccc2c2nc3ccccc3nc21", "viability at 24 h, up to 100 µM": 94}, {"smiles": "CCN(CC)CCCNC(=O)Cn1c2ccccc2c2nc3ccccc3nc21", "viability at 24 h, up to 100 µM": 88}, {"smiles": "CCN(CC)CCCC(C)N1C(=O)c2cccc3cccc(c23)C1=O", "note": "(stereo not given)", "viability at 24 h, up to 100 µM": 86}]}, {"system": "not listed separately", "assay": "Cytotoxicity against African green monkey CV1 cells assessed as reduction in cell viability preincubated for 4 hrs measured after 24 hrs by MTT assay relative to control", "format": "cell-based, CV-1", "settings": "chlorocebus aethiops", "summary_of_the_method": "as §1", "units": {"CC50 at 24 h": "µM"}, "values": [{"smiles": "CN(C)CCCOC(=O)Cn1c2ccccc2c2nc3ccccc3nc21", "CC50 at 24 h": 100}, {"smiles": "CN(C)CCNCCn1c2ccccc2c2nc3ccccc3nc21", "CC50 at 24 h": "> 100"}, {"smiles": "O=C(CCCn1c2ccccc2c2nc3ccccc3nc21)NCCN1CCCCC1", "CC50 at 24 h": 100}, {"smiles": "O=C(Cn1c2ccccc2c2nc3ccccc3nc21)NCCCN1CCOCC1", "CC50 at 24 h": "> 100"}, {"smiles": "O=C(Cn1c2ccccc2c2nc3ccccc3nc21)NCCN1CCOCC1", "CC50 at 24 h": "> 100"}, {"smiles": "CCN(CC)CCNC(=O)CCCn1c2ccccc2c2nc3ccccc3nc21", "CC50 at 24 h": 100}, {"smiles": "CC1CCN(CC(=O)NN2C(=O)c3cccc4cccc(c34)C2=O)CC1", "CC50 at 24 h": "> 100"}, {"smiles": "O=C(CCCn1c2ccccc2c2nc3ccccc3nc21)NCCN1CCOCC1", "CC50 at 24 h": "> 100"}, {"smiles": "c1ccc2nc3c(nc2c1)c1ccccc1n3CCNCCN1CCCCC1", "CC50 at 24 h": "> 100"}, {"smiles": "O=C(CCCn1c2ccccc2c2nc3ccccc3nc21)NCCCN1CCOCC1", "CC50 at 24 h": "> 100"}, {"smiles": "CCCCN(C)CCn1c2ccccc2c2nc3ccccc3nc21", "CC50 at 24 h": "> 100"}, {"smiles": "CN1CCN(CC(=O)NN2C(=O)c3cccc4cccc(c34)C2=O)CC1", "CC50 at 24 h": 100}, {"smiles": "O=C(CCCn1c2ccccc2c2nc3ccccc3nc21)OCCN1CCOCC1", "CC50 at 24 h": "> 100"}, {"smiles": "CN(C)CCCNC(=O)CCCn1c2ccccc2c2nc3ccccc3nc21", "CC50 at 24 h": "> 100"}, {"smiles": "O=C(Cn1c2ccccc2c2nc3ccccc3nc21)OCCN1CCCCC1", "CC50 at 24 h": "> 100"}, {"smiles": "CN(C)CCNC(=O)Cn1c2ccccc2c2nc3ccccc3nc21", "CC50 at 24 h": "> 100"}, {"smiles": "CCN(CC)CCCNC(=O)Cn1c2ccccc2c2nc3ccccc3nc21", "CC50 at 24 h": 100}, {"smiles": "CCN(CC)CCCC(C)N1C(=O)c2cccc3cccc(c23)C1=O", "note": "(stereo not given)", "CC50 at 24 h": 50}]}, {"system": "Vesicular stomatitis virus", "assay": "Antiviral activity against Vesicular stomatitis virus at 0.2 to 620 uM after 24 hrs post infection relative to control", "format": "functional", "settings": "not given", "units": {"Activity": "%"}, "values": [{"smiles": "CN(C)CCCOC(=O)Cn1c2ccccc2c2nc3ccccc3nc21", "Activity": 100}, {"smiles": "CN(C)CCNCCn1c2ccccc2c2nc3ccccc3nc21", "Activity": 42}, {"smiles": "O=C(Cn1c2ccccc2c2nc3ccccc3nc21)NCCCN1CCOCC1", "Activity": 60}, {"smiles": "O=C(Cn1c2ccccc2c2nc3ccccc3nc21)NCCN1CCOCC1", "Activity": 50}, {"smiles": "c1ccc2nc3c(nc2c1)c1ccccc1n3CCNCCN1CCCCC1", "Activity": 52}, {"smiles": "CCCCN(C)CCn1c2ccccc2c2nc3ccccc3nc21", "Activity": 75}, {"smiles": "O=C(CCCn1c2ccccc2c2nc3ccccc3nc21)OCCN1CCOCC1", "Activity": 80}, {"smiles": "O=C(Cn1c2ccccc2c2nc3ccccc3nc21)NCCCNCCO", "Activity": 72}, {"smiles": "O=C(Cn1c2ccccc2c2nc3ccccc3nc21)OCCN1CCCCC1", "Activity": 50}, {"smiles": "CN(C)CCCn1c2ccccc2c2nc3ccccc3nc21", "Activity": 23}, {"smiles": "CCN(CC)CCCCCn1c2ccccc2c2nc3ccccc3nc21", "Activity": 12}, {"smiles": "O=C(CCCCCN1C(=O)c2cccc3cccc(c23)C1=O)NCCCN1CCOCC1", "Activity": 50}, {"smiles": "CCN(CC)CCCNC(=O)CCCCCN1C(=O)c2cccc3cccc(c23)C1=O", "Activity": 50}, {"smiles": "O=C(CN1CCCCCC1)N/N=C1/C(=O)Nc2ccc3ccccc3c21", "Activity": 20}, {"smiles": "CN(C)CCNC(=O)Cn1c2ccccc2c2nc3ccccc3nc21", "Activity": 82}, {"smiles": "CC1CCN(CCn2c3ccc4ccccc4c3c3nc4ccccc4nc32)CC1", "Activity": 30}, {"smiles": "CCN(CC)CCCNC(=O)Cn1c2ccccc2c2nc3ccccc3nc21", "Activity": 85}, {"smiles": "O=C(CN1CCCC1)N/N=C1/C(=O)Nc2ccc3ccccc3c21", "Activity": 10}, {"smiles": "CC1CCCCN1CCn1c2ccccc2c2nc3ccccc3nc21", "note": "(stereo not given)", "Activity": 90}, {"smiles": "O=C(CCCn1c2ccccc2c2nc3ccccc3nc21)OCCN1CCCCC1", "Activity": 25}, {"smiles": "c1ccc2nc3c(nc2c1)c1ccccc1n3CCCN1CCOCC1", "Activity": 25}, {"smiles": "CN(C)CCCCCn1c2ccccc2c2nc3ccccc3nc21", "Activity": 68}, {"smiles": "CCN(CC)CCn1c2ccc3ccccc3c2c2nc3ccccc3nc21", "Activity": 14}, {"smiles": "O=C(CCCN1C(=O)c2cccc3cccc(c23)C1=O)NCCN1CCOCC1", "Activity": 5}, {"smiles": "CCN(CC)CCOCCn1c2ccccc2c2nc3ccccc3nc21", "Activity": 56}, {"smiles": "CCN(CC)CC(=O)N/N=C1\\C(=O)Nc2ccccc21", "Activity": 80}, {"smiles": "CC1CCN(CC(=O)N/N=C2/C(=O)Nc3ccc4ccccc4c32)CC1", "Activity": 40}, {"smiles": "CC1CCN(CCn2c3ccccc3c3nc4ccccc4nc32)CC1", "Activity": 90}]}]}
